# An excerpt weighted towards active compounds, which were near 2.5% of everything screened.
# SENP7 block = blocks the human protease SENP7; Q9BQF6; recombinant SENP7, Z-RLRGG-aminoluciferin luminescence, 40 min; inhibition, % at 5 µM; 1.5% of 330,000 active; AID 434973;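 active = inhibition above about 50% at the single test dose, limit read from the data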;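 also: plate controls were DMSO with enzyme for no effect and no enzyme buffer wells for full effect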
# Target sequence (Q9BQF6 706-1050 limits assumed): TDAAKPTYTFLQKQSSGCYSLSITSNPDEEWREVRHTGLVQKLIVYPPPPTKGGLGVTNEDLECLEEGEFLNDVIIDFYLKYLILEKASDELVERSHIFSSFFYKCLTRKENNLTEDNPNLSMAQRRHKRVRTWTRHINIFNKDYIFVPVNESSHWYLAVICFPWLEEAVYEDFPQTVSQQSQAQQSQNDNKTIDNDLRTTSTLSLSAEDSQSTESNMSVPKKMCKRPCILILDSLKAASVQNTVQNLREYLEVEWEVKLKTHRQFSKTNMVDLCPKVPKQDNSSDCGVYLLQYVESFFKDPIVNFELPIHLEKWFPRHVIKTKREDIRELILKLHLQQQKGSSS
# SENP1 inh = SENP1 (human) catalytic domain inhibition; Q9P0U3; recombinant SENP1 catalytic domain, CyPet-SUMO1-YPet FRET cleavage; inhibition, % at 10 µM; 0.21% of 360,000 active; AID 624204;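 active = inhibition at least 30% at 10 µM, raw YFP signal under a set limit, fluorescence ratio 0.5 to 1.5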;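 also: 0% = enzyme with DMSO and 100% = no enzyme wells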
#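 Assay system: hSENP1 catalytic domain, recombinant. Amount: SENP1 enzyme, 20 pM final. Schedule: 50 min reaction, RT, dark. Technique: FRET, CFP and YFP emission. Control set: no-enzyme wells low, DMSO-plus-enzyme wells high control.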
# SENP8 block-1 = SENP8 protease inhibition; Q96LD8; purified SENP8, Z-RLRGG-aminoluciferin cleavage, luminescence; inhibition, % at 10 µM; 1.2% of 330,000 active; AID 2540; in the data active = inhibition above about 50%
# SENP8 block-2 = blocks human SENP8 cleavage of Nedd8 substrate; 0.64% of 360,000 active; Q96LD8; recombinant SENP8, Nedd8 substrate fluorescence; inhibition, % at 20 µM; in the data active = inhibition mostly above about 40%, no sharp cut-off; inactive = mostly below about 27%
# SENP6 inh = blocks the human protease SENP6. Recombinant SENP6 catalytic domain, aminoluciferin luminescence. inhibition, % at 10 µM. 1.8% of 330,000 active. AID 2599;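 active = inhibition above about 50% at the single tested dose, limit read from the data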;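 also: plate controls were DMSO wells with enzyme for no effect and DMSO wells lacking enzyme for full effect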
# SENP8 confirm = confirmation of human SENP8 protease inhibitors; Recombinant SENP8, Z-RLRGG-aminoluciferin luminescence, 60 min; inhibition, % at 12.5 µM; shares compounds with SENP7 block; AID 488912; 40% of 6,200 active;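 active = mean inhibition across replicates above about 50%, limit read from the data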
# SENP6 confirm = confirmation of human SENP6 protease inhibitors; recombinant SENP6, Z-RLRGG-aminoluciferin luminescence; inhibition, % at 12.5 µM; 58% of 6,200 active; shares compounds with SENP7 block
# SENP7 conf = human SENP7 inhibition, confirmed | shares compounds with SENP7 block | recombinant SENP7, Z-RLRGG-aminoluciferin luminescence, 40 min | inhibition, % at 12.5 µM | 69% of 6,200 active | AID 488917
# Casp3 SENP sel = caspase-3 inhibition (SENP selectivity assay). purified caspase-3, Z-DEVD-aminoluciferin luminescence, 60 min. inhibition, % at 12.5 µM. shares compounds with SENP7 block. 60% of 6,200 active;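 active = mean inhibition above about 50%, limit read from the data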;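 also: plate controls were enzyme with DMSO for no effect and wells without caspase-3 for full effect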
# Target sequence (P42574 28-227 limits assumed): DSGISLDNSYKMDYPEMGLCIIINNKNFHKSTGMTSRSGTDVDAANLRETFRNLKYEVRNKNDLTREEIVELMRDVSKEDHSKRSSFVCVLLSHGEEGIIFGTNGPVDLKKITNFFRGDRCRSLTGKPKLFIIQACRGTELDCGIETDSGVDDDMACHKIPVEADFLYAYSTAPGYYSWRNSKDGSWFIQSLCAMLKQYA
# Luc interf = interferes with luciferase luminescence in SENP counter-screen; 39% of 6,200 active; inhibition, % at 12.5 µM; Pre-incubated SENP8/Z-RLRGG-aminoluciferin, luciferase luminescence interference; AID 488919; shares compounds with SENP7 block;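 active = mean inhibition above about 50% when retested at one dose, limit read from the data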;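 also: plate controls were DMSO wells with completed reaction for no effect and substrate without enzyme for full effect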
# * = called active by the depositor; i = inactive; x = no result shown.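 The calls were made as follows, unless noted: active = mean inhibition above about 50% in the one-dose retest (limit read from the data); inactive = the rest.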
SMILES,SENP7 block,SENP1 inh,SENP8 block-1,SENP8 block-2,SENP6 inh,SENP8 confirm,SENP6 confirm,SENP7 conf,Casp3 SENP sel,Luc interf
Cc1ccc(/C=C/c2nnc(-c3cccs3)o2)cc1,0,1,86*,-304,91*,-5,43,67*,43,23
N#Cc1ccccc1COC(=O)c1ccc2c(c1)OCCO2,28,3,31,5,61*,59*,52*,78*,43,37
COc1ccc(S(=O)(=O)N(C)C)cc1NC(=O)CCCSc1ccccc1,-1,1,-5,6,-6,x,x,x,x,x
Cc1ccc(C(=O)O/N=C(\N)c2ccccn2)cc1,101*,4,98*,9,99*,99*,99*,102*,98*,88*
CC(=O)Nc1ccc(CN2C(=O)C(CCc3ccccc3)ON=C2c2cnccn2)cc1 (stereo not given),x,1,x,-6,x,x,x,x,x,x
Cc1ccc(C(=O)N2CCN(Cc3ccccc3)CC2)o1,-6,0,-2,5,-11,x,x,x,x,x
O=C(NCc1ccc(F)cc1)c1cnn2ccccc12,6,2,-16,-186,-7,x,x,x,x,x
Cc1cccc(OC(=O)c2cccnc2)c1C,-3,1,3,10,6,x,x,x,x,x
Cc1ccc2sc(-c3ccc(NC(=O)/C=C\C(=O)O)cc3)nc2c1,18,-68,55*,-453,72*,-13,4,6,9,15
O=S(=O)(/N=S1\CC=CCN1S(=O)(=O)c1ccccc1)c1ccccc1 (stereo not given),x,1,x,7,x,x,x,x,x,x
CCOc1ccc2nc(NC(=O)c3ccco3)sc2c1,97*,0,92*,-238,97*,93*,98*,102*,96*,83*
CCOC(=O)Cn1nc(C)n(-c2ccc(C)cc2)c1=O,101*,0,7,5,-3,3,1,-1,0,-1
CCOC(=O)c1c(/N=C/c2cccc([N+](=O)[O-])c2O)sc(C)c1C,13,11,-5,10,-15,x,x,x,x,x
O=c1oc2cc(OCc3c(F)cccc3Cl)ccc2cc1-c1ccccn1,-11,-58,-10,-389,-27,x,x,x,x,x
O=c1oc2c(O)cccc2cc1-c1nc2ccccc2[nH]1,96*,-24,1,-287,93*,31,85*,36,39,14
NC(=O)c1ccccc1N/C=C/C(=O)c1cccs1,76*,-60,81*,i,92*,4,90*,98*,94*,88*
Cc1ccc(-n2ncc3c2CC(C)(C)CC3NC(=O)CCc2ccncc2)cc1 (stereo not given),6,2,-12,6,-16,x,x,x,x,x
O=C1c2cccc3cccc(c23)C(=O)N1CC1CCN(S(=O)(=O)c2ccccc2)CC1,x,-1,x,-28,x,x,x,x,x,x
O=C(O)c1cccc(C(=O)Nc2cccc(NC(=O)C3CCCO3)c2)c1 (stereo not given),49,1,42,6,57*,74*,71*,91*,67*,47
N/C(=N\OC(=O)c1ccc(Cl)cc1Cl)c1ccccn1,99*,1,96*,15,99*,97*,98*,102*,98*,95*
Cc1ccc(C(=O)C[n+]2ccccc2)cc1,6,-2,5,14,20,x,x,x,x,x
CCCc1cc(C(=O)NNC(=S)Nc2cccc(C)c2)cs1,94*,0,80*,10,79*,33,26,8,4,21
c1ccc2c3c(cc(N4CCOCC4)c2c1)OC1(N2CCOCC2)CCCCC1O3 (stereo not given),45,0,38,-290,80*,11,18,11,4,3
O=C(Nc1ccc2c(c1)OCO2)c1ccc(Cl)cc1Cl,72*,1,55*,12,52*,36,56*,86*,69*,64*
Cc1ccccc1-c1noc(-c2ccccc2C(=O)O)n1,3,1,-7,10,8,x,x,x,x,x
SMILES,SENP7 block,SENP1 inh,SENP8 block-1,SENP8 block-2,SENP6 inh,SENP8 confirm,SENP6 confirm,SENP7 conf,Casp3 SENP sel,Luc interf
NC(N)=NC(N)=Nc1cccc2ccccc12,66*,-10,13,12,61*,8,6,2,-4,-5
CC(=O)NNc1cc(N2CCOCC2)nc(N2CCOCC2)n1,24,-84,1,-7,-8,x,x,x,x,x
Cc1cccc(S(=O)(=O)Nc2cccc3c2C(=O)c2ccccc2-3)c1,-5,78,-4,17,1,x,x,x,x,x
O=C(NC1CCCCC1)C(Cc1ccccc1)N1C(=O)C2C3CCC(C3)C2C1=O (stereo not given),80*,3,6,3,7,7,5,-5,-5,-12
Cc1ccc(NC(=O)c2ccc3c(c2)N(CC(=O)NC(C)C)C(=O)C(C)(C)O3)cc1,4,0,5,4,-10,x,x,x,x,x
COc1cc(-c2nc3ccccc3s2)ccc1O,89*,-171,94*,-272,94*,95*,96*,102*,88*,95*
Cc1ccc(-c2cc3onc(-c4ccccc4)c3c(=O)n2C)cc1,96*,-1,92*,4,93*,3,10,7,46,0
COc1ccc(Cc2nc(-c3ccccn3)no2)cc1,9,0,-5,16,-8,x,x,x,x,x
c1ccc(-c2nc3cc4ccccc4cc3[nH]2)nc1,100*,-4,94*,-319,99*,96*,97*,100*,96*,94*
CCN(C(=O)COC(=O)c1ccccc1Nc1ccccc1)c1c(N)n(Cc2ccccc2)c(=O)[nH]c1=O,x,-6,x,-316,x,x,x,x,x,x
CC(C)CC(=O)NS(=O)(=O)c1ccc(N)cc1,-4,3,1,15,-15,x,x,x,x,x
COc1ccc(C(=O)Nc2nnc(-c3cccs3)s2)cc1,56*,0,-9,-468,-12,-4,-4,-2,19,8
O=c1oc(-c2ccccc2)nc2sc3c(c12)CCCC3,96*,-15,92*,-35,94*,62*,48,40,81*,33
O=C(c1cc(COc2cccc(C(F)(F)F)c2)on1)N1CCC(Oc2cccnc2)CC1,12,0,-4,5,3,x,x,x,x,x
CCCC(=O)Nc1nc2ccc(C(=O)OCC)cc2s1,-7,-11,1,-4,-1,x,x,x,x,x

# Screening data (PubChem)
